# pIC50: −log10 of the molar value. Calls of active or inactive are those of the source. The rule behind the calls is not given here.
# What was measured:
# Mus musculus [1] = test: Toxicity in BALB/c nude mouse xenografted with human MDA-MB-231 cells assessed as liver damage at 2.5 to 10 mg/kg, po qd administered for 32 days by H&E staining based light microscopy; format: organism-based; details: in vivo, 768 h
# Procedure, shortened: (§1)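 6-week-old female athymic SPF BALB/c nude mice received 5 x 10^6 MDA-MB-231 cells s.c. in the flank. Oral treatment began once tumors reached about 100 mm3, with 8 mice per group and a saline vehicle control. […] Treatment lasted 32 days. Heart, liver, spleen, lung and kidney were fixed 48 h in 10% neutral-buffered formaldehyde, paraffin-embedded, cut at 5 µm, H&E-stained and examined by light microscopy.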
# [2] = target: T1, Signal transducer and activator of transcription 1-alpha/beta (Homo sapiens) (UniProt P42224); test: Binding affinity to STAT1 (unknown origin) after 30 mins by fluorescence polarization assay
# T1 sequence (whole entry): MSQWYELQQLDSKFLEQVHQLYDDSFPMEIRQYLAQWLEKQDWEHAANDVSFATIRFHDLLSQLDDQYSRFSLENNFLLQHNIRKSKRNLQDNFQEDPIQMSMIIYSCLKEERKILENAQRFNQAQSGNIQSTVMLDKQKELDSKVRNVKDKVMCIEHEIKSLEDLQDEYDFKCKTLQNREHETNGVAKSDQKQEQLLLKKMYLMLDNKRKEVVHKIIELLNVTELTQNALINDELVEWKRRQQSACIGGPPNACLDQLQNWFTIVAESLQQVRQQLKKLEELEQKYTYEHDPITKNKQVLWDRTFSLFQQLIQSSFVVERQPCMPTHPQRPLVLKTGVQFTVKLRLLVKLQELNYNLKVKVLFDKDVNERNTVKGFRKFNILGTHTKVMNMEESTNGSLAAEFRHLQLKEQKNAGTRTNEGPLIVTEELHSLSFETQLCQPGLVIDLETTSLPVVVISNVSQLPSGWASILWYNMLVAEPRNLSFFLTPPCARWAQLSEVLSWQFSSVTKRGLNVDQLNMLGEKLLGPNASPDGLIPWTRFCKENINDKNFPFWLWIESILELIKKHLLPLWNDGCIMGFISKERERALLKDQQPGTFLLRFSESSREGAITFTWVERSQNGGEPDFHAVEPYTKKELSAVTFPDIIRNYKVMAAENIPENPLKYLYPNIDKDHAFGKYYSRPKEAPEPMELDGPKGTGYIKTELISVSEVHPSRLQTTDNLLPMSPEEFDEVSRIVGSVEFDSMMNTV
# Procedure, shortened: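 A competitive fluorescence polarization assay measured displacement of fluorescent phosphopeptide from the SH2 domain of purchased STAT1 or STAT5 protein, using the corresponding peptides.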
# [3] = target: T1, Signal transducer and activator of transcription 1-alpha/beta (Homo sapiens); test: Inhibition of STAT1 in human MDA-MB-231 cells assessed as reduction in IFN-gamma-induced STAT1 phosphorylation at 2.5 to 5 uM preincubated for 2 hrs followed by IFN-gamma stimulation measured after 30 mins by Western blot analysis; format: cell-based
# Procedure, shortened: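 MDA-MB-231 cells were allowed to adhere overnight, then serum-starved. They were pretreated 2 h with 2.5-5 µM compound or DMSO and stimulated with IFN-γ (50 ng/mL). Cells were harvested after 30 min and immunoblotted for P-STAT1(Y701) and T-STAT1.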
# U2OS = test: Antiproliferative activity against human U2OS cells after 24 hrs by MTT assay; format: functional, cell-based
# Procedure, shortened: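 Cells were seeded at 3000 per well and incubated 24 h at 37 °C. Compounds were added in triplicate with 10% FBS: 0.1-10 or 0.1-20 µM for cancer lines, 3.125-400 µM for MCF-10A. Viability was read by MTT absorbance at 595 nm, with IC50 fitted from the curves. DMSO stocks were 20 mM.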
# [4] = Tmax in Sprague-Dawley rat plasma at 10 mg/kg, po measured after 24 hrs by UPLC analysis; format: ADME, organism-based
# Procedure, shortened: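 Rats dosed i.v. or p.o. Plasma concentrations followed from 2 min to 24 h after dosing. The bioanalytical method was validated to FDA guidelines for selectivity, linearity, LLOQ, accuracy, precision, recovery, matrix effect and stability.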
# Mus musculus [5] = test: Toxicity in BALB/c nude mouse xenografted with human MDA-MB-231 cells assessed as heart damage at 2.5 to 10 mg/kg, po qd administered for 32 days by H&E staining based light microscopy; format: organism-based; details: in vivo, 768 h; procedure, shortened: as §1
# [6] = target: T2, Signal transducer and activator of transcription 3 (Homo sapiens, UniProt P40763); details: 5 uM
# MDA-MB-231 [7] = test: Induction of apoptosis in human MDA-MB-231 cells assessed as increase in cleaved caspase level at 2.5 to 5 uM after 12 hrs by immunoblot analysis; format: functional, cell-based
# Procedure, shortened: (§2)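 MDA-MB-231 cells at 60–80% confluence were treated 12 h with 10% FBS at 2.5-10 µM or 2.5-5 µM, against a DMSO control. Whole-cell lysates were immunoblotted, with bands quantified as percent of control.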
# [8] = Clearance in Sprague-Dawley rat plasma at 10 mg/kg, po measured after 24 hrs by UPLC analysis; format: ADME, organism-based
# Procedure, shortened: (§3)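 Parameters were derived from the concentration-time profiles. The bioanalytical method was validated to FDA guidelines for selectivity, linearity, LLOQ, accuracy, precision, recovery, matrix effect and stability.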
# CCRF S-180 [9] = test: Antiproliferative activity against mouse S180 cells after 24 hrs by MTT assay; details: CCRF S-180, 24 h
# Rattus norvegicus [10] = test: AUMC (0 to t) in Sprague-Dawley rat plasma at 10 mg/kg, po measured after 24 hrs by UPLC analysis; format: ADME, organism-based; details: in vivo
# Procedure, shortened: as §3, with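 “Rat plasma sampled from 2 min to 24 h after a single i.v. (1 mg/kg) or p.o. (10 mg/kg) dose. Parameters” for “Parameters”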
# Rattus norvegicus [11] = test: Apparent volume of distribution in Sprague-Dawley rat plasma at 10 mg/kg, po measured after 24 hrs by UPLC analysis; format: ADME, organism-based; details: in vivo
# Procedure, shortened: as §3, with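 “Rat plasma sampled from 2 min to 24 h after a single i.v. (1 mg/kg) or p.o. (10 mg/kg) dose. Parameters” for “Parameters”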
# CCRF S-180 [12] = test: Anticancer activity against […] cells xenografted in BALB/c nude mouse assessed as reduction in tumor weight at 5 mg/kg, po measured after 21 days relative to vehicle control; format: functional; set-up: scale not given: the % may be the effect or the level left
# Procedure, shortened: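 Male mice, 4 weeks old, given s.c. flank S180 mouse sarcoma cells (3 x 10^6). From day 2, 10 mice per group received saline vehicle, oral drug at 5 mg/kg, or i.p. drug at 1 mg/kg, each dissolved in saline. Therapy ran 21 days; tumor weight and body weight were recorded.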
# [13] = target: T2, Signal transducer and activator of transcription 3; details: 2.5 to 5 uM
# [14] = target: T1, Signal transducer and activator of transcription 1-alpha/beta (Homo sapiens); test: Inhibition of STAT1 in human MDA-MB-231 cells assessed as reduction in IFN-gamma-induced STAT1-STAT1 DNA binding activity at 2.5 to 10 uM preincubated for 2 hrs followed by IFN-gamma stimulation measured after 30 mins by EMSA; format: cell-based
# Procedure, shortened: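 Serum-starved MDA-MB-231 cells were preincubated with compound, stimulated with IFN-γ 50 ng/mL, and then nuclear extracts were taken for EMSA with biotin-labeled probe.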
# MDA-MB-231 [15] = test: Induction of SHP-1 expression in human MDA-MB-231 cells at 2.5 to 10 uM after 12 hrs by immunoblot analysis; format: functional, cell-based; procedure, shortened: as §2
# T2 sequence (P40763 whole entry): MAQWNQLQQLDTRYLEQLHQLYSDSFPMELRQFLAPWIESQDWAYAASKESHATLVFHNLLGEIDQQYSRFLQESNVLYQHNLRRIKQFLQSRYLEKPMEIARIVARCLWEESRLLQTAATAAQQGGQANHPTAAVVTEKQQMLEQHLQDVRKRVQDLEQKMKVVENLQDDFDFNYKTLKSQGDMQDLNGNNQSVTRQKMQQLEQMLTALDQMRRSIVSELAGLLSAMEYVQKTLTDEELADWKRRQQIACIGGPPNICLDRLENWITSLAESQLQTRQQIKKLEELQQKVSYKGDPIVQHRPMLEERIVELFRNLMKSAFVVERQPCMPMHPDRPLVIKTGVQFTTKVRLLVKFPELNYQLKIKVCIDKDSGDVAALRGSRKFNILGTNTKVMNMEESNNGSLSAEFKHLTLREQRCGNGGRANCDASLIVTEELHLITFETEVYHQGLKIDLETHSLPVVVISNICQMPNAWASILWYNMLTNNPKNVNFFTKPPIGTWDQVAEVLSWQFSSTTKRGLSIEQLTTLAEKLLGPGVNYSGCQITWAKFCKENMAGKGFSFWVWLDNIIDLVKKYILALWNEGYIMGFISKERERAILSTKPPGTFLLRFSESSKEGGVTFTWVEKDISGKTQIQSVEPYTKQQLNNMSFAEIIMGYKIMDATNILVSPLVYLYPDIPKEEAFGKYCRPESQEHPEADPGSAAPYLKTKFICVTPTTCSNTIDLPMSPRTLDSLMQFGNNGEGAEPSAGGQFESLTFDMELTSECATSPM
smiles,measurement,setting,value
NS(=O)(=O)c1cccc2c1C(=O)C=C(Nc1ccccc1N1CCNCC1)C2=O,Activity,Mus musculus [1],Non-Toxic
same,Activity,[2],inactive
same,inhibition,[3],inactive
same,pIC50,U2OS,5.82
same,Tmax,[4],30 min
same,Activity,Mus musculus [5],Non-Toxic
same,inhibition,[6],Tde
same,Activity,MDA-MB-231 [7],Active
same,CL/F,[8],196 mL/min/kg
same,pIC50,CCRF S-180 [9],6.38
same,AUMCt,Rattus norvegicus [10],1622.6 hr2.ng/ml
same,Vz,Rattus norvegicus [11],32.0925 L/kg
same,Activity,CCRF S-180 [12],72.74%
same,inhibition,[13],Active
same,inhibition,[14],inactive
same,Activity,MDA-MB-231 [15],Active

# Source: ChEMBL document CHEMBL4007452, “Discovery of an Orally Selective Inhibitor of Signal Transducer and Activator of Transcription 3 Using Advanced Multiple Ligand Simultaneous Docking” (J Med Chem, 2017)
